Test results taken from ChEMBL document CHEMBL1649147, “Antistaphylococcal activity of dihydrophthalazine antifolates, a family of novel antibacterial drugs” (2009).

What was measured:
[1] = test system: Staphylococcus epidermidis; assay: Antibacterial activity against methicillin-resistant coagulase-negative Staphylococcus epidermidis 345 by broth macrodilution method; type: functional
Staphylococcus aureus [2] = assay: Antibacterial activity against methicillin-susceptible Staphylococcus aureus ATCC 29213 after 9 passages by agar dilution method; type: functional; conditions: ATCC29213
In short: (§1)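 Daily serial passage for up to 50 days at 35°C for 24 h in 1 ml MHB. […] Each transfer used 10 µl from the tube nearest the MIC (1–2 dilutions below) with the same turbidity as the drug-free control. […] MICs were measured by agar dilution, with changes given as log2 steps.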

[3] = test system: Staphylococcus epidermidis; assay: Antibacterial activity against methicillin-susceptible coagulase-negative Staphylococcus epidermidis 057 by broth macrodilution method; type: functional
Staphylococcus aureus [4] = assay: Antibacterial activity against methicillin-resistant Staphylococcus aureus 145 by broth macrodilution method; type: functional
[5] = test system: Staphylococcus epidermidis; assay: Antibacterial activity against methicillin-resistant coagulase-negative Staphylococcus epidermidis 197 after 12 passages by agar dilution method; type: functional; in short: as §1
[6] = test system: Staphylococcus epidermidis; assay: Antibacterial activity against methicillin-susceptible coagulase-negative Staphylococcus epidermidis 057 after 9 passages by agar dilution method; type: functional; in short: as §1
Staphylococcus aureus [7] = assay: Antibacterial activity against methicillin-resistant Staphylococcus aureus ATCC 43300 by broth macrodilution method; type: functional; conditions: ATCC43300
[8] = test system: Staphylococcus epidermidis; assay: Antibacterial activity against methicillin-susceptible coagulase-negative Staphylococcus epidermidis 051 after 9 passages by agar dilution method; type: functional; in short: as §1
[9] = test system: Staphylococcus epidermidis; assay: Antibacterial activity against methicillin-resistant, Linezolid non-susceptible coagulase-negative Staphylococcus epidermidis 345 after 9 passages by agar dilution method; type: functional; in short: as §1
Staphylococcus aureus [10] = assay: Antibacterial activity against methicillin-resistant and vancomycin-resistant Staphylococcus aureus VRS1 by agar dilution method; type: functional
In short: (§2)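 Agar dilution on Mueller-Hinton agar per CLSI guidelines. S. aureus ATCC 29213 and E. faecalis ATCC 29212 were run with each set, and test MICs were accepted only when the control strains fell within acceptable ranges.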

Staphylococcus aureus [11] = assay: Antibacterial activity against vancomycin-resistant Staphylococcus aureus VRS1 by broth macrodilution method; type: functional
In short: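 Michigan VRSA strain, one of 12 staphylococci later used in time-kill studies. MIC was determined by broth macrodilution and reported in μg/ml.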

Staphylococcus aureus [12] = assay: Antibacterial activity against methicillin-resistant Staphylococcus aureus 507 by broth macrodilution method; type: functional
[13] = test system: coagulase-negative staphylococci; assay: Antibacterial activity against methicillin-resistant coagulase-negative staphylococci by agar dilution method
[14] = test system: Staphylococcus epidermidis; assay: Antibacterial activity against methicillin-resistant coagulase-negative Staphylococcus epidermidis 074 by broth macrodilution method; type: functional
Staphylococcus aureus [15] = assay: Antibacterial activity against methicillin-resistant Staphylococcus aureus ATCC 43300 after 9 passages by agar dilution method; type: functional; conditions: ATCC43300
In short: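 Serial passage under drug. Inoculum was ~1 × 10^6 CFU/ml from overnight MHA growth, in 1 ml MHB at 35°C for 24 h. Drug ranged from 4 log2 steps above to 3 log2 steps below the MIC. […] MIC change is given as log2 steps.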

[16] = test system: Staphylococcus epidermidis; assay: Antibacterial activity against methicillin-susceptible coagulase-negative Staphylococcus epidermidis 051 by broth macrodilution method; type: functional
Staphylococcus aureus [17] = assay: Antibacterial activity against methicillin-susceptible Staphylococcus aureus ATCC 29213 by broth macrodilution method; type: functional; conditions: ATCC29213
Staphylococcus aureus [18] = assay: Antibacterial activity against methicillin-susceptible, vancomycin-intermediate Staphylococcus aureus 505 after 9 passages by agar dilution method; type: functional; in short: as §1
[19] = test system: coagulase-negative staphylococci; assay: Antibacterial activity against Tmp-susceptible coagulase-negative staphylococci by agar dilution method
Staphylococcus aureus [20] = assay: Antibacterial activity against methicillin-susceptible Staphylococcus aureus 505 by broth macrodilution method; type: functional
Staphylococcus aureus [21] = assay: Antibacterial activity against methicillin-susceptible, vancomycin-intermediate Staphylococcus aureus 505 by broth macrodilution method; type: functional
[22] = test system: Staphylococcus epidermidis; assay: Antibacterial activity against methicillin-resistant, vancomycin-intermediate coagulase-negative Staphylococcus epidermidis 225 by agar dilution method; type: functional; in short: as §2
Staphylococcus aureus [23] = assay: Antibacterial activity against Tmp-susceptible Staphylococcus aureus by agar dilution method; type: functional
In short: (§3)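 MICs by agar dilution on Mueller-Hinton agar following CLSI guidelines. S. aureus ATCC 29213 and E. faecalis ATCC 29212 were run as quality controls with each set, and test-strain MICs were kept only if control MICs fell within acceptable ranges.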

Staphylococcus aureus [24] = assay: Antibacterial activity against Tmp-resistant Staphylococcus aureus by agar dilution method; type: functional; in short: as §3
Staphylococcus aureus [25] = assay: Antibacterial activity against methicillin-resistant Staphylococcus aureus 145 after 10 passages by agar dilution method; type: functional
Staphylococcus aureus [26] = assay: Antibacterial activity against Tmp-susceptible coagulase-negative Staphylococcus aureus by agar dilution method; type: functional; in short: as §3
[27] = test system: Staphylococcus epidermidis; assay: Antibacterial activity against methicillin-resistant coagulase-negative Staphylococcus epidermidis 225 by broth macrodilution method; type: functional
[28] = test system: coagulase-negative staphylococci; assay: Antibacterial activity against methicillin-susceptible coagulase-negative staphylococci by agar dilution method
[29] = test system: coagulase-negative staphylococci; assay: Antibacterial activity against Tmp-resistant coagulase-negative staphylococci by agar dilution method
[30] = test system: Staphylococcus epidermidis; assay: Antibacterial activity against methicillin-resistant, vancomycin-intermediate coagulase-negative Staphylococcus epidermidis 225 after 11 passages by agar dilution method; type: functional; in short: as §1
[31] = test system: Staphylococcus epidermidis; assay: Antibacterial activity against methicillin-resistant, Linezolid non-susceptible coagulase-negative Staphylococcus epidermidis 345 by agar dilution method; type: functional
Staphylococcus aureus [32] = assay: Antibacterial activity against methicillin-resistant Staphylococcus aureus by agar dilution method; type: functional; in short: as §2
[33] = test system: Staphylococcus epidermidis; assay: Antibacterial activity against methicillin-resistant coagulase-negative Staphylococcus epidermidis 197 by broth macrodilution method; type: functional
Staphylococcus aureus [34] = assay: Antibacterial activity against methicillin-susceptible Staphylococcus aureus by agar dilution method; type: functional; in short: as §2
Staphylococcus aureus [35] = assay: microbe, parasite or virus in culture; conditions: 505
[36] = test system: Staphylococcus epidermidis; assay: Antibacterial activity against methicillin-resistant coagulase-negative Staphylococcus epidermidis 197 after 50 passages by agar dilution method; type: functional
In short: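 Daily serial passage for up to 50 days at 35°C for 24 h in 1 ml MHB. Each transfer used 10 µl from the tube nearest the MIC (1–2 dilutions below) with the same turbidity as the drug-free control. MICs were measured by agar dilution, with changes given as log2 steps.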

Staphylococcus aureus [37] = assay: microbe, parasite or virus in culture; conditions: ATCC29213
Staphylococcus aureus [38] = assay: microbe, parasite or virus in culture; conditions: ATCC43300

CO[C@H]1/C=C/O[C@@]2(C)Oc3c(C)c(O)c4c(O)c(c(/C=N/N5CCN(C)CC5)c(O)c4c3C2=O)NC(=O)/C(C)=C\C=C\[C@H](C)[C@H](O)[C@@H](C)[C@@H](O)[C@@H](C)[C@H](OC(C)=O)[C@@H]1C [RIFAMPIN]
2 µg/mL: MIC90 [13]
4 µg/mL: MIC (Staphylococcus aureus [12])
≤ 4 ng/mL: MIC [28]
0.004 µg/mL: MIC (Staphylococcus aureus [7])
> 32 µg/mL: MIC (Staphylococcus aureus [10])
> 16 µg/mL: MIC90 (Staphylococcus aureus [24]) | MIC90 [29]
0.03 µg/mL: MIC [3] | MIC [14] | MIC (Staphylococcus aureus [20]) | MIC [27] | MIC [33]
8 ng/mL: MIC (Staphylococcus aureus [4]) | MIC50 (Staphylococcus aureus [24]) | MIC50 [29] | MIC [31]
≤ 0.004 µg/mL: MIC (Staphylococcus aureus [26])
> 128 µg/mL: MIC (Staphylococcus aureus [2]) | MIC [5] | MIC [6] | MIC [8] | MIC [9] | MIC (Staphylococcus aureus [11]) | MIC (Staphylococcus aureus [15]) | MIC (Staphylococcus aureus [18]) | MIC (Staphylococcus aureus [25]) | MIC [30]
0.008 µg/mL: MIC50 [13] | MIC (Staphylococcus aureus [17]) | MIC50 [19] | MIC50 (Staphylococcus aureus [34])
0.016 µg/mL: MIC [1] | MIC [16] | MIC90 [19] | MIC (Staphylococcus aureus [21]) | MIC [22] | MIC50 (Staphylococcus aureus [23]) | MIC90 (Staphylococcus aureus [23]) | MIC90 [28] | MIC50 (Staphylococcus aureus [32]) | MIC90 (Staphylococcus aureus [32]) | MIC90 (Staphylococcus aureus [34])

COc1cc(Cc2cnc(N)nc2N)cc(OC)c1OC [TRIMETHOPRIM]
4 µg/mL: MIC [14]
0.25 µg/mL: MIC50 [19]
> 128000 ng/mL: MIC (Staphylococcus aureus [4]) | MIC50 (Staphylococcus aureus [24]) | MIC50 [29] | MIC [31]
≤ 8 ng/mL: MIC (Staphylococcus aureus [32])
2 µg/mL: MIC90 [19]
128 µg/mL: MIC [3] | MIC (Staphylococcus aureus [12]) | MIC50 [13] | MIC [16]
64 µg/mL: MIC90 [28] | MIC [36]
0.03 µg/mL: MIC (Staphylococcus aureus [26])
1 µg/mL: MIC (Staphylococcus aureus [7]) | MIC (Staphylococcus aureus [17]) | MIC (Staphylococcus aureus [20]) | MIC (Staphylococcus aureus [21])
0.5 µg/mL: MIC50 (Staphylococcus aureus [23]) | MIC90 (Staphylococcus aureus [23]) | MIC50 (Staphylococcus aureus [32]) | MIC [33] | MIC50 (Staphylococcus aureus [34])
32 µg/mL: MIC (Staphylococcus aureus [24])
> 128 µg/mL: MIC [1] | MIC (Staphylococcus aureus [10]) | MIC (Staphylococcus aureus [11]) | MIC [22] | MIC [27] | MIC (Staphylococcus aureus [35]) | MIC (Staphylococcus aureus [37]) | MIC90 (Staphylococcus aureus [34]) | MIC (Staphylococcus aureus [38])
